Assay results as given in ChEMBL document CHEMBL1671695, “Specificity of induction of the vanA and vanB operons in vancomycin-resistant enterococci by telavancin” (Antimicrob Agents Chemother, 2010).
Values after ≈ are worked out from the molar mass of the structure shown. Active and inactive are the calls of the source. No cut-off for these calls is given here.

Assays:
Enterococcus faecalis [1] = assay: Induction of VanX activity in Enterococcus faecalis ATCC 51299 expressing Van B gene at 0.3 times MIC by high-performance liquid chromatography; format: functional, organism-based
Enterococcus faecalis [2] = assay: Induction of VanX activity in Enterococcus faecalis ATCC 51575 expressing Van B gene at 0.3 times MIC by high-performance liquid chromatography; format: functional, organism-based
Enterococcus faecalis [3] = assay: Induction of VanA activity in vancomycin susceptible Enterococcus faecalis BM4110 harboring Van A gene assessed as UDP-MurNAc-tetrapeptide profile at 4 ug/ml […]; format: functional
Method in brief: (§1)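 Ramoplanin (3 μg/ml) was then added for 15 min. Cytoplasmic precursors were extracted with 8% trichloroacetic acid (15 min, 4°C), desalted and run on HPLC. Each precursor is given as % of total late precursors (tetrapeptide, pentapeptide, pentadepsipeptide) from integrated peak areas.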

Enterococcus faecium [4] = assay: Induction of VanA activity in Enterococcus faecium ATCC 51559 expressing Van A gene assessed as UDP-MurNAc-tetrapeptide profile at 4 ug/ml […]; format: functional
Method in brief: (§2)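 Ramoplanin (3 μg/ml) was then added for 15 min. Cytoplasmic precursors were extracted with 8% TCA (15 min, 4°C), desalted and analysed by HPLC. Each precursor (tetrapeptide, pentapeptide, pentadepsipeptide) is expressed as a percentage of total late precursors from integrated peak areas.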

Enterococcus faecalis [5] = assay: Induction of VanA activity in vancomycin susceptible Enterococcus faecalis BM4110 assessed as UDP-MurNAc-pentapeptide profile at 0.1 ug/ml […]; format: functional; method in brief: as §2
Enterococcus faecium [6] = assay: Induction of VanA activity in Enterococcus faecium ATCC 51559 expressing Van A gene assessed as UDP-MurNAc-pentapeptide profile at 4 ug/ml […]; format: functional; method in brief: as §2
Enterococcus faecalis [7] = assay: Induction of VanA activity in Enterococcus faecalis ATCC 51299 expressing Van B gene assessed as UDP-MurNAc-pentapeptide profile at 0.1 ug/ml […]; format: functional; method in brief: as §2
Enterococcus faecalis [8] = assay: Induction of VanA activity in Enterococcus faecalis ATCC 51575 expressing Van B gene assessed as UDP-MurNAc-pentapeptide profile at 0.1 ug/ml […]; format: functional
Enterococcus faecalis [9] = assay: Induction of VanX activity in vancomycin susceptible Enterococcus faecalis BM4110 harboring Van A gene assessed as UDP-MurNAc-depsipeptide profile at 4 ug/ml […]; format: functional; method in brief: as §1
Enterococcus faecium [10] = assay: Induction of VanX activity in Enterococcus faecium ATCC 51559 expressing Van A gene assessed as UDP-MurNAc-depsipeptide profile at 4 ug/ml […]; format: functional; method in brief: as §2
Enterococcus faecalis [11] = assay: Antimicrobial activity against streptomycin-resistant, vancomycin-susceptible Enterococcus faecalis BM4110 by broth microdilution method; format: functional
Method in brief: (§3)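 Broth microdilution MIC per CLSI-approved methods; strains maintained on tryptic soy agar with 5% sheep blood at 37°C.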

Enterococcus faecalis [12] = assay: Antimicrobial activity against Enterococcus faecalis BM4110 expressing VanA and harboring transposon tn1546 by broth microdilution method; format: functional; method in brief: as §3
Enterococcus faecium [13] = assay: Antimicrobial activity against Enterococcus faecium ATCC 51559 by broth microdilution method; format: functional; method in brief: as §3
Enterococcus faecalis [14] = assay: Antimicrobial activity against Enterococcus faecalis ATCC 51299 by broth microdilution method; format: functional; method in brief: as §3
Enterococcus faecalis [15] = assay: Antimicrobial activity against Enterococcus faecalis ATCC 51575 by broth microdilution method; format: functional
Method in brief: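 Strains were grown on TSA with 5% sheep blood at 37°C. MIC was determined by broth microdilution following CLSI methods.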

Enterococcus faecalis [16] = assay: Induction of VanX activity in Enterococcus faecalis BM4110 expressing VanA and harboring transposon tn1546 at 0.4 times MIC by Western blotting relative to uninduced control; format: functional
Method in brief: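 Cells grown in BHI at 37°C with telavancin, harvested and treated with mutanolysin, then sonicated. Soluble extract (35 ng protein) was run on a 4–12% polyacrylamide gel and transferred to PVDF. Blot probed with affinity-purified polyclonal anti-VanX (1/5,000), then IRDye 800CW goat anti-rabbit IgG (1/10,000), with infrared fluorescence detection. VanX amount expressed relative to basal level without antibiotic.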

Enterococcus faecalis [17] = assay: Induction of D,D-dipeptidase activity in Enterococcus faecalis BM4110 expressing VanA and harboring transposon tn1546 at 0.4 times MIC by Western blotting relative to uninduced control; format: functional
[18] = biological target: T1, D-alanyl-D-alanine dipeptidase (Enterococcus faecium, UniProt Q06241); assay: Inhibition of D,D-dipeptidase activity Van X in Enterococcus faecium ATCC 51559 using D-alanyl-(R)-phenylthioglycine substrate
T1 sequence (Q06241 whole entry): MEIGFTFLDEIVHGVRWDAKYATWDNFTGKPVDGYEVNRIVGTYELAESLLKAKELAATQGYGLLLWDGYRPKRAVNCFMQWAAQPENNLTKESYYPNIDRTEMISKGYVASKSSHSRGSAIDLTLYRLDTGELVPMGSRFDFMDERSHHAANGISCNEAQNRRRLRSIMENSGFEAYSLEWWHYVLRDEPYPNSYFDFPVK
Method in brief: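 Continuous DTNB-coupled VanX assay on soluble extract (100 mM Tris pH 7.5, 412 nm, 22°C). d-Alanyl-(R)-phenylthioglycine was 0.125–0.75 mM and the phosphonamidate inhibitor N-[(1-aminoethyl)hydroxyphosphinyl]-d-alanine 25–324 μM. Ki came from fitting initial rates to a competitive inhibition model.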

Enterococcus faecium [19] = assay: Induction of VanX activity in Enterococcus faecium ATCC 51559 expressing Van A gene by high-performance liquid chromatography; format: functional, organism-based
Enterococcus faecalis [20] = assay: Induction of VanX activity in Enterococcus faecalis BM4110 expressing Van A gene by high-performance liquid chromatography; format: functional, organism-based
Enterococcus faecalis [21] = assay: Induction of VanX activity in Enterococcus faecalis ATCC 51299 expressing Van B gene by high-performance liquid chromatography; format: functional, organism-based
Enterococcus faecalis [22] = assay: Induction of VanX activity in Enterococcus faecalis ATCC 51575 expressing Van B gene by high-performance liquid chromatography; format: functional, organism-based
Enterococcus faecalis [23] = assay: Induction of VanA activity in vancomycin susceptible Enterococcus faecalis BM4110 harboring Van A gene assessed as UDP-MurNAc-tetrapeptide profile at 64 ug/ml […]; format: functional; method in brief: as §1
Enterococcus faecium [24] = assay: Induction of VanA activity in Enterococcus faecium ATCC 51559 expressing Van A gene assessed as UDP-MurNAc-tetrapeptide profile at 64 ug/ml […]; format: functional; method in brief: as §1
Enterococcus faecalis [25] = assay: Induction of VanA activity in Enterococcus faecalis ATCC 51299 expressing Van B gene assessed as UDP-MurNAc-tetrapeptide profile at 3 ug/ml […]; format: functional; method in brief: as §1
Enterococcus faecalis [26] = assay: Induction of VanA activity in Enterococcus faecalis ATCC 51575 expressing Van B gene assessed as UDP-MurNAc-tetrapeptide profile at 16 ug/ml […]; format: functional; method in brief: as §1
Enterococcus faecalis [27] = assay: Induction of VanA activity in vancomycin susceptible Enterococcus faecalis BM4110 assessed as UDP-MurNAc-pentapeptide profile at 1 ug/ml […]; format: functional; method in brief: as §1
Enterococcus faecalis [28] = assay: Induction of VanA activity in Enterococcus faecalis ATCC 51299 expressing Van B gene assessed as UDP-MurNAc-pentapeptide profile at 3 ug/ml […]; format: functional; method in brief: as §1
Enterococcus faecalis [29] = assay: Induction of VanA activity in Enterococcus faecalis ATCC 51575 expressing Van B gene assessed as UDP-MurNAc-pentapeptide profile at 16 ug/ml […]; format: functional; method in brief: as §1
Enterococcus faecalis [30] = assay: Induction of VanX activity in vancomycin susceptible Enterococcus faecalis BM4110 harboring Van A gene assessed as UDP-MurNAc-depsipeptide profile at 64 ug/ml […]; format: functional; method in brief: as §1
Enterococcus faecium [31] = assay: Induction of VanX activity in Enterococcus faecium ATCC 51559 expressing Van A gene assessed as UDP-MurNAc-depsipeptide profile at 64 ug/ml […]; format: functional; method in brief: as §1
Enterococcus faecalis [32] = assay: Induction of VanX activity in Enterococcus faecalis ATCC 51299 expressing Van B gene assessed as UDP-MurNAc-depsipeptide profile at 3 ug/ml […]; format: functional; method in brief: as §1
Enterococcus faecalis [33] = assay: Induction of VanX activity in Enterococcus faecalis ATCC 51575 expressing Van B gene assessed as UDP-MurNAc-depsipeptide profile at 16 ug/ml […]; format: functional; method in brief: as §1

CCCCCCCCCCNCCN[C@@]1(C)C[C@H](O[C@H]2[C@H](Oc3c4cc5cc3Oc3ccc(cc3Cl)[C@@H](O)[C@@H](NC(=O)[C@@H](CC(C)C)NC)C(=O)N[C@@H](CC(N)=O)C(=O)N[C@H]5C(=O)N[C@H]3C(=O)N[C@H](C(=O)N[C@H](C(=O)O)c5cc(O)c(CNCP(=O)(O)O)c(O)c5-c5cc3ccc5O)[C@H](O)c3ccc(c(Cl)c3)O4)O[C@H](CO)[C@@H](O)[C@@H]2O)O[C@@H](C)[C@H]1O [TELAVANCIN]
Activity (Enterococcus faecalis [1]): inactive | Activity (Enterococcus faecalis [2]): inactive | Activity (Enterococcus faecalis [3]): 26% | Activity (Enterococcus faecium [4]): 40% | Activity (Enterococcus faecalis [5]): 100% | Activity (Enterococcus faecium [6]): 8% | Activity (Enterococcus faecalis [7]): 100% | Activity (Enterococcus faecalis [8]): 100% | Activity (Enterococcus faecalis [9]): 74% | Activity (Enterococcus faecium [10]): 52% | MIC (Enterococcus faecalis [11]): 1 µg/mL (≈ 0.57 µM) | MIC (Enterococcus faecalis [12]): 8 µg/mL (≈ 4.56 µM) | MIC (Enterococcus faecium [13]): 8 µg/mL (≈ 4.56 µM) | MIC (Enterococcus faecalis [14]): 1 µg/mL (≈ 0.57 µM) | MIC (Enterococcus faecalis [15]): 0.5 µg/mL (≈ 0.285 µM) | fold change (FC) (Enterococcus faecalis [16]): 4 | fold change (FC) (Enterococcus faecalis [17]): 6

CN[C@H](CC(C)C)C(=O)N[C@H]1C(=O)N[C@@H](CC(N)=O)C(=O)N[C@H]2C(=O)N[C@H]3C(=O)N[C@H](C(=O)N[C@H](C(=O)O)c4cc(O)cc(O)c4-c4cc3ccc4O)[C@H](O)c3ccc(c(Cl)c3)Oc3cc2cc(c3O[C@@H]2O[C@H](CO)[C@@H](O)[C@H](O)[C@H]2O[C@H]2C[C@](C)(N)[C@H](O)[C@H](C)O2)Oc2ccc(cc2Cl)[C@H]1O [VANCOMYCIN]
Ki [18]: 62 µM | Activity (Enterococcus faecium [19]): Dose-dependent effect | Activity (Enterococcus faecalis [20]): Dose-dependent effect | Activity (Enterococcus faecalis [21]): Active | Activity (Enterococcus faecalis [22]): Active | Activity (Enterococcus faecalis [23]): 27% | Activity (Enterococcus faecium [24]): 41% | Activity (Enterococcus faecalis [25]): 6% | Activity (Enterococcus faecalis [26]): 4% | Activity (Enterococcus faecalis [27]): 100% | Activity (Enterococcus faecalis [28]): 19% | Activity (Enterococcus faecalis [29]): 10% | Activity (Enterococcus faecalis [30]): 73% | Activity (Enterococcus faecium [31]): 59% | Activity (Enterococcus faecalis [32]): 75% | Activity (Enterococcus faecalis [33]): 86% | MIC (Enterococcus faecalis [11]): 2 µg/mL (≈ 1.38 µM) | MIC (Enterococcus faecalis [12]): 1020 µg/mL (≈ 707 µM) | MIC (Enterococcus faecalis [14]): 16 µg/mL (≈ 11 µM) | MIC (Enterococcus faecalis [15]): 256 µg/mL (≈ 177 µM)
